Assay results from publication PMC4096895 (Organic & biomolecular chemistry, 2014).
Values belong to the compound of their own block, whether it stands above or below them.

Columns and labels:
[1] = tested on: β-galactosidase (A. oryzae); assay: Assay for enzymatic substrate hydrolysis; format: biochemical, Aspergillus oryzae; conditions: 50 mM acetate buffer pH 5.0, 30 °C, no inhibitor
[2] = target: β-galactosidase (A. oryzae) (Aspergillus oryzae, UniProt Q2UCU3); assay: Assay for the inhibited enzymatic substrate hydrolysis; format: biochemical; conditions: 50 mM acetate buffer pH 5.0, 30 °C
Amidine stability assay = format: physicochemical
How it was run: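 Test compound kept as a 0.168 M stock in nanopure water at ambient temperature, and aliquots were diluted into the incubation buffer. Samples were flash-frozen in liquid nitrogen and stored at −18°C until analysis. Quantification was by HPLC on a carbohydrate Na+ (8%) column at 80°C, with nanopure water as eluent at 0.4 mL/min and light-scattering detection.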

[3] = Water solubility under the kinetic assay conditions; format: physicochemical; conditions: under the used assay condition (50 mM acetate buffer pH 5)

β-galactosidase (A. oryzae) (Aspergillus oryzae, UniProt Q2UCU3), sequence (Q2UCU3 19-1005): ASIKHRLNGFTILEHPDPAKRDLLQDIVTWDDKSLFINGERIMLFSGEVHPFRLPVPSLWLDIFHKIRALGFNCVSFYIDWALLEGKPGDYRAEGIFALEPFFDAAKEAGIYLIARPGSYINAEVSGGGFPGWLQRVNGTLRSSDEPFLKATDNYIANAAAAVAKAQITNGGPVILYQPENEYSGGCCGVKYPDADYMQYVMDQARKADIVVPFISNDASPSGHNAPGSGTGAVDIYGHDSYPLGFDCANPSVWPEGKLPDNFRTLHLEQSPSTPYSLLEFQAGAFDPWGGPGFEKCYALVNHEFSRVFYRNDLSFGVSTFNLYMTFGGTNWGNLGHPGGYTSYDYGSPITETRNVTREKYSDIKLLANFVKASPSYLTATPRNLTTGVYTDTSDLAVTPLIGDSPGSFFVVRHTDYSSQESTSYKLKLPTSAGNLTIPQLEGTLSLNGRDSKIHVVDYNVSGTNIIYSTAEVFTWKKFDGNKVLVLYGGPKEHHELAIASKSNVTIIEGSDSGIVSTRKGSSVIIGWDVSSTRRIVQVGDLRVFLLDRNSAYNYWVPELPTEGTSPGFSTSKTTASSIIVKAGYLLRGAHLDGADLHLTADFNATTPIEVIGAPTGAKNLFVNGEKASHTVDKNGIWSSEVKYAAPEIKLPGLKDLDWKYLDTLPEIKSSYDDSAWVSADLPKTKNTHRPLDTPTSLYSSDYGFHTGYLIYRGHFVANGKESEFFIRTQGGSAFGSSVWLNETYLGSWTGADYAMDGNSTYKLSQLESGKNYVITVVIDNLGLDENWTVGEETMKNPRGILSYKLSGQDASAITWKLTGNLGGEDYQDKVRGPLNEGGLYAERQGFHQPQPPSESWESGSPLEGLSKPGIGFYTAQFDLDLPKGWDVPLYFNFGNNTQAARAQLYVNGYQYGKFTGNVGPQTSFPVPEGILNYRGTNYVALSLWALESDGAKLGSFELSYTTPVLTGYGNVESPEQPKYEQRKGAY

SMILES: O=[N+]([O-])c1ccc(F)cc1O[C@@H]1O[C@H](CO)[C@H](O)[C@H](O)[C@H]1O [2f, 5-Fluoro-2-nitrophenyl-β-D-galactopyranoside]
Km [1]: 1780 µM
kcat [1]: 64.77 s⁻¹

SMILES: Cc1ccc([N+](=O)[O-])c(O[C@@H]2O[C@H](CO)[C@H](O)[C@H](O)[C@H]2O)c1 [2g, 5-Methyl-2-nitrophenyl-β-D-galactopyranoside]
Km [1]: 4270 µM
kcat [1]: 70.15 s⁻¹

SMILES: O=[N+]([O-])c1ccc(O[C@@H]2O[C@H](CO)[C@H](O)[C@H](O)[C@H]2O)cc1 [2h, 4-nitrophenyl-β-D-galactopyranoside, reference compound]
Km [1]: 840 µM
kcat [1]: 53.97 s⁻¹

SMILES: Cc1ccc(O[C@@H]2O[C@H](CO)[C@H](O)[C@H](O)[C@H]2O)c([N+](=O)[O-])c1 [2b, 4-Methyl-2-nitrophenyl-β-D-galactopyranoside]
Km [1]: 1490 µM
kcat [1]: 80.13 s⁻¹

SMILES: O=[N+]([O-])c1ccc(O[C@@H]2O[C@H](CO)[C@H](O)[C@H](O)[C@H]2O)c(Cl)c1 [2k, 2-Chloro-4-nitrophenyl-β-D-galactopyranoside]
Km [1]: 700 µM
kcat [1]: 39.68 s⁻¹

SMILES: O=[N+]([O-])c1ccccc1O[C@@H]1O[C@H](CO)[C@H](O)[C@H](O)[C@H]1O [2a, 2-nitrophenyl-β-D-galactopyranoside, reference compound]
Km [1]: 1270 µM
kcat [1]: 76.5 s⁻¹

SMILES: O=[N+]([O-])c1cc(F)ccc1O[C@@H]1O[C@H](CO)[C@H](O)[C@H](O)[C@H]1O [2c, 4-Fluoro-2-nitrophenyl-β-D-galactopyranoside]
Km [1]: 1240 µM
kcat [1]: 77.63 s⁻¹

SMILES: Cc1ccc(CN=C2N[C@H](CO)[C@H](O)[C@H](O)[C@H]2O)cc1 [1d, p-methylbenzyl-D-galactonoamidine]
Ki ([2]; substrate 2a): 0.0233 µM
Ki ([2]; substrate 2b): 0.0141 µM
Ki ([2]; substrate 2c): 0.0133 µM
Ki ([2]; substrate 2e): 0.0165 µM
Ki ([2]; substrate 2f): 0.0246 µM
Ki ([2]; substrate 2g): 0.0557 µM
Ki ([2]; substrate 2i): 0.0115 µM
Ki ([2]; substrate 2k): 0.008 µM
Ki ([2]; substrate 2h): 0.0151 µM
Ki ([2]; substrate 2d): 0.0116 µM
stability (Amidine stability assay; 5 mM CAPS buffer at pH 10.5 and 0°C, preliminary results): sufficient stability
stability (Amidine stability assay; 5 mM TAPS buffer at pH 9 and 10°C, preliminary results): sufficient stability
stability (Amidine stability assay; 50 mM CAPS buffer at pH 10.5 and 72°C): insufficient stability
stability (HPLC) (Amidine stability assay; acetate buffer at 30°C, same amount of time (3h)): no evidence for compound decomposition
time found stable (Amidine stability assay; nanopure water at 30, 50 or 72°C): ≥ 3 h

SMILES: OCC1NC(=NCc2cccc(F)c2)C(O)C(O)C1O [1f, 3-fluorobenzyl-D-galactonoamidine]
Ki ([2]; substrate 2a): 0.0164 µM
Ki ([2]; substrate 2b): 0.0223 µM
Ki ([2]; substrate 2c): 0.0181 µM
Ki ([2]; substrate 2e): 0.0142 µM
Ki ([2]; substrate 2f): 0.0303 µM
Ki ([2]; substrate 2g): 0.0581 µM
Ki ([2]; substrate 2i): 0.0137 µM
Ki ([2]; substrate 2k): 0.0203 µM
Ki ([2]; substrate 2h): 0.0228 µM
Ki ([2]; substrate 2d): 0.0133 µM

water solubility [3]: surprising low water solubility
SMILES: COc1ccc(O[C@@H]2O[C@H](CO)[C@H](O)[C@H](O)[C@H]2O)c([N+](=O)[O-])c1 [2p, 4-Methoxy-2-nitrophenyl-β-D-galactopyranoside]

SMILES: O=[N+]([O-])c1cc(Cl)ccc1O[C@@H]1O[C@H](CO)[C@H](O)[C@H](O)[C@H]1O [2d, 4-Chloro-2-nitrophenyl-β-D-galactopyranoside]
Km [1]: 960 µM
kcat [1]: 68.97 s⁻¹

SMILES: O=[N+]([O-])c1ccc(O[C@@H]2O[C@H](CO)[C@H](O)[C@H](O)[C@H]2O)c(F)c1 [2i, 2-Fluoro-4-nitrophenyl-β-D-galactopyranoside]
Km [1]: 920 µM
kcat [1]: 61.17 s⁻¹

SMILES: O=[N+]([O-])c1cc(Br)ccc1O[C@@H]1O[C@H](CO)[C@H](O)[C@H](O)[C@H]1O [2e, 4-Bromo-2-nitrophenyl-β-D-galactopyranoside]
Km [1]: 1100 µM
kcat [1]: 64.7 s⁻¹
